Results on two compounds are retold here after ChEMBL document CHEMBL5653632, “PRMT5 inhibition disrupts splicing and stemness in glioblastoma” (Nat Commun, 2021).

As usually defined, the pIC50 is −log10 of the IC50, conventionally taken in molar units. Lower therefore signals a high IC50. As usually defined, the pEC50 is the negative decadic logarithm of the EC50, by convention in mol/L. Read a high pEC50 as a small EC50.

The structures appear in SMILES notation. pEC50, pIC50: −log10 of the molar value. Calls of active or inactive are those of the source. The rule behind the calls is not given here.

Series [1] in a line: Antiproliferative activity against human G637 cells incubated for 9 to 12 days by IncuCyte zoom live-cell imaging analysis. The class given is functional, cell-based. A digest of the protocol:
(§1)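 Adherent GSC lines on poly-L-ornithine/laminin in serum-free EGF/bFGF medium were exposed to nine concentrations from 3 nM to 30 µM, with three technical replicates per dose. Exposure lasted 9–20 days until DMSO controls were confluent, with drug-containing medium refreshed every 5 days. IncuCyte confluence was normalized to DMSO. Curves were built at the 95th percentile of DMSO time-to-confluence, and AAC was derived with PharmacoGx.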

Series [2] in a line: Antiproliferative activity against human G719 cells incubated for 9 to 12 days by IncuCyte zoom live-cell imaging analysis. Type of series: functional, cell-based. A digest of the protocol: as §1
Series [3] can be described thus: Antiproliferative activity against human BT67 cells incubated for 9 to 12 days by IncuCyte zoom live-cell imaging analysis. The class given is functional, cell-based.
Series [4] has as its system G837. The series is described as follows: Inhibition of cell growth in human G837 cells pretreated with compound for 14 days followed by compound washout and measured after 14 days. The class given is functional, cell-based. The settings on record: time 14.0 day. In a few lines: (§2)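 GSC lines were treated with 1 µM for 14 days. Compound was then washed out, and growth was followed for a further 14 days.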

In series [5] the test system is G583. The series is described as follows: Induction of apoptosis in human G583 cells at 1 uM after 5 days by Annexin-V staining based IncuCyte live cell imaging analysis. Type of series: functional. The settings on record: time 5.0 day.
Series [6] is described as follows: Antiproliferative activity against human G584 cells incubated for 9 to 12 days by IncuCyte zoom live-cell imaging analysis. Type of series: functional, cell-based. In a few lines:
as §1

Series [7] in a line: Antiproliferative activity against human BT301 cells incubated for 9 to 12 days by IncuCyte zoom live-cell imaging analysis. Type of series: functional, cell-based.
A short description of series [8]: Antiproliferative activity against human BT238 cells incubated for 9 to 12 days by IncuCyte zoom live-cell imaging analysis. The class given is functional, cell-based.
Series [9] concerns G411. The series is described as follows: Inhibition of cell growth in human G411 cells pretreated with compound for 14 days followed by compound washout and measured after 14 days. The class given is functional, cell-based. The settings on record: time 14.0 day. In a few lines: as §2
The nature of series [10]: Antiproliferative activity against human G613 cells incubated for 9 to 12 days by IncuCyte zoom live-cell imaging analysis. Type of series: functional, cell-based. In a few lines:
as §1

A short description of series [11]: Antiproliferative activity against human G752 cells incubated for 9 to 12 days by IncuCyte zoom live-cell imaging analysis. Type of series: functional, cell-based. A digest of the protocol: as §1
Series [12] is described as follows: Antiproliferative activity against human BT94 cells incubated for 9 to 12 days by IncuCyte zoom live-cell imaging analysis. The class given is functional, cell-based.
For series [13], the system named is G411. The series is described as follows: Antiproliferative activity against human G411 cells incubated for 9 to 12 days by IncuCyte zoom live-cell imaging analysis. The class given is functional, cell-based. A digest of the protocol: (§3)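 Adherent culture on poly-L-ornithine/laminin in serum-free NS-A medium with EGF and bFGF (10 ng/mL each) and heparin. Nine concentrations (3 nM–30 µM), three technical replicates per dose, DMSO control, medium and drug refreshed every 5 days, run until DMSO wells were confluent (9–20 days). Confluence was imaged live and normalized to DMSO. Curves were taken at the 95th percentile of time to DMSO confluence, and AAC was calculated.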

A short description of series [14]: Antiproliferative activity against human G571 cells incubated for 9 to 12 days by IncuCyte zoom live-cell imaging analysis. The class given is functional, cell-based. A digest of the protocol: as §1
Series [15] deals with G561. The series is described as follows: Inhibition of cell growth in human G561 cells pretreated with compound for 14 days followed by compound washout and measured after 14 days. The class given is functional, cell-based. The settings on record: time 14.0 day. A digest of the protocol: as §2
Series [16] in a line: Antiproliferative activity against human G567 cells incubated for 9 to 12 days by IncuCyte zoom live-cell imaging analysis. Type of series: functional, cell-based. A digest of the protocol:
as §1

Series [17] relates to G583. The series is described as follows: Inhibition of cell growth in human G583 cells pretreated with compound for 14 days followed by compound washout and measured after 14 days. The class given is functional, cell-based. The settings on record: time 14.0 day. A digest of the protocol: as §2
A short description of series [18]: Antiproliferative activity against human G477 cells incubated for 9 to 12 days by IncuCyte zoom live-cell imaging analysis. Type of series: functional, cell-based. A digest of the protocol: as §3
Series [19] in a line: Antiproliferative activity against human BT189 cells incubated for 9 to 12 days by IncuCyte zoom live-cell imaging analysis. The class given is functional, cell-based.
A short description of series [20]: Antiproliferative activity against human G566 cells incubated for 9 to 12 days by IncuCyte zoom live-cell imaging analysis. The class given is functional, cell-based. In a few lines: as §3
Series [21] can be described thus: Drug concentration in NSG mouse plasma at 100 mg/kg, po measured after 24 hrs. The class given is ADME, organism-based. A digest of the protocol: (§4)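 Single oral gavage to NSG mice (n = 3) at 25, 50 or 100 mg/kg; a 10× DMSO stock was diluted into 1% HEC/0.25% Tween 80/0.05% antifoam. Sacrifice at 24 h. Plasma came from cardiac-puncture blood. Brains were taken after PBS transcardiac perfusion and flash frozen. LC-MS quantitation used a 10-point standard curve of 10–10,000 ng/mL.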

The subject of series [22] is G411. The series is described as follows: Antitumor activity against human G411 xenografted in NSG mouse assessed as mean survival time at 50 mg/kg, po administered as 3 days on and 4 days off schedule for 4 cycles (reference value: 30 days). As to conditions: time 28 day. Type of series: functional. A digest of the protocol: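 Female NSG mice, 5–10 weeks old, 12 per group. 2 × 10^4 G411 cells were injected stereotactically into the forebrain, 3 mm deep. Oral gavage started 1 week later in vehicle of 1% HEC/0.25% Tween 80/0.05% antifoam, given daily for 3 days then 4 days off, for 4 cycles or until end point. Mice were euthanized at neurological symptoms with domed head. Survival was compared by log-rank test.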

Series [23] is described as follows: Antiproliferative activity against human BT50 cells incubated for 9 to 12 days by IncuCyte zoom live-cell imaging analysis. The class given is functional, cell-based.
Series [24] relates to G411. The series can be described thus: In vivo inhibition of PRMT5 in human G411 cells xenografted in NSG mouse assessed as reduction in SDMA level at 50 mg/kg, po administered as 3 days on and 4 days off schedule for 4 cycles. The class given is functional, organism-based. The settings on record: time 28.0 day. A digest of the protocol:
(§5)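 Female NSG mice aged 5–10 weeks received 2 × 10^4 G411 GSCs stereotaxically into the forebrain (2 mm lateral, 1 mm posterior to bregma, 3 mm deep). From 1 week post-implant, mice got 50 mg/kg by oral gavage in 1% HEC/0.25% Tween 80/0.05% antifoam, 3 days on/4 off, for 4 cycles or until endpoint. Endpoint brains went to H&E; tumor tissue went to SDMA western blot.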
For orientation: In xenograft studies the graft and the host belong to different species.

The nature of series [25]: Toxicity in NSG mouse assessed as tolerability at 50 mg/kg, po administered as 3 days on and 4 days off schedule and measured upto 8 weeks. As to conditions: in vivo, 1344 h. Type of series: organism-based. A digest of the protocol: (§6)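 NSG mice, 3 per group, dosed orally in weekly cycles of 3 days on and 4 days off. Weight and condition were recorded twice weekly. Mice losing more than 20% body weight were sacrificed.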

The nature of series [26]: Toxicity in NSG mouse assessed as body weight loss at 50 mg/kg, po administered as 3 days on and 4 days off schedule and measured upto 8 weeks. Type of series: organism-based. As to conditions: in vivo, 1344 h. In a few lines:
as §6

The nature of series [27]: Toxicity in NSG mouse assessed as body weight loss at 50 mg/kg, po administered every other day for 3 weeks. Type of series: organism-based. As to conditions: in vivo, 504 h.
Series [28] concerns G411. The series is described as follows: Antitumor activity against human G411 cells xenografted in NSG mouse assessed as reduction in dense cell growth at 50 mg/kg, po administered as 3 days on and 4 days off schedule for 4 cycles. The class given is functional, organism-based. The settings on record: time 28.0 day. A digest of the protocol:
as §5

Series [29] in a line: Drug concentration in NSG mouse brain at 100 mg/kg, po measured after 24 hrs. Type of series: ADME, organism-based. The settings on record: read-out: Ct. A digest of the protocol: as §4

As to `O=C(NC[C@H](O)CN1CCc2ccccc2C1)c1ccnc(NC2CCC2)c1`, the pIC50 was 6.47 in series [1]; 5.03 in series [2]; 7.30 in series [3]; 4.41 in series [6]; 7.00 in [7]; 6.82 in [8]. In addition, the pIC50 was 4.72 in series [10]; 7.22 in [12]; 4.34 in series [14]; 4.53 in series [16]; 6.96 in [19]; 5.69 in series [20]. In addition, the inhibition result in series [4], in series [9] and in series [15] was “inactive” in each case. Further, in series [5], the outcome was Active. For the same compound, the pEC50 was 7.30 in [11], 7.00 in series [13] and 5.50 in [18]. The inhibition entry in series [17] is “Active”.

On to `Nc1ncnc2c1ccn2[C@@H]1O[C@H]([C@H](O)c2ccccc2)[C@@H](O)[C@H]1O`, for which the results for the concentration at 24 h in series [21] and in [29] were 159 nM and 269 nM, respectively. In addition, the outcome in [5] and in series [28] was Active. Besides, in [22], the Time was found to be 37 days. Moreover, the negative logarithm of the IC50 (pIC50) is 7.70 in series [23] and 7.52 in series [20]. For the same compound, the inhibition entry in series [24] is “Active”. The Activity entry is listed as “Non-Toxic” in series [25], less than 10% in [26] and more than 20% in series [27]. In addition, the pEC50 was 7.72 in series [13] and 7.40 in [18].
